# Data published in ChEMBL document CHEMBL3232844, “Synthesis and structure activity relationships of schweinfurthin indoles” (2014).
# Tests used:
# Format in all cases: functional
# SNB-19 = test: Cytotoxicity against human SNB19 cells; details: for CC50: read-out: pLC50 (the source's name) (converted); for TGI: read-out: pTGI (converted)
# Method in brief: (§1)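 Tested in a 60-cell-line human tumor panel screen; the read-out is growth inhibition, reported as GI50 for each cell line.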
# NCI-H522 = test: Cytotoxicity against human NCI-H522 cells; details: for CC50: read-out: pLC50 (the source's name) (converted); for TGI: read-out: pTGI (converted); method in brief: as §1
# SR = test: Cytotoxicity against human SR cells; details: for CC50: read-out: pLC50 (the source's name) (converted); for TGI: read-out: pTGI (converted)
# Method in brief: (§2)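 Cell line run as part of the 60-cell-line screening panel; growth inhibition was reported as a GI50 for each line.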
# [1] = Cytotoxicity against human OVCAR5 cells; details: for GI50: OVCAR-5; for CC50: OVCAR-5, read-out: pLC50 (the source's name) (converted); for TGI: OVCAR-5, read-out: pTGI (converted); method in brief: as §1
# SK-MEL-28 = test: Cytotoxicity against human SK-MEL-28 cells; details: for CC50: read-out: pLC50 (the source's name) (converted); for TGI: read-out: pTGI (converted); method in brief: as §1
# HOP-92 = test: Cytotoxicity against human HOP92 cells; details: for CC50: read-out: pLC50 (the source's name) (converted); for TGI: read-out: pTGI (converted); method in brief: as §1
# HCC 2998 = test: Cytotoxicity against human HCC2998 cells; details: for CC50: read-out: pLC50 (the source's name) (converted); for TGI: read-out: pTGI (converted); method in brief: as §1
# HOP-62 = test: Cytotoxicity against human HOP62 cells; details: for CC50: read-out: pLC50 (the source's name) (converted); for TGI: read-out: pTGI (converted); method in brief: as §1
# [2] = Cytotoxicity against human Hs578T cells; details: Hs-578T; for TGI: read-out: pTGI (converted); method in brief: as §1
# [3] = Cytotoxicity against human OVCAR8 cells; details: for GI50: OVCAR-8; for CC50: OVCAR-8, read-out: pLC50 (the source's name) (converted); for TGI: OVCAR-8, read-out: pTGI (converted); method in brief: as §1
# SF-268 = test: Cytotoxicity against human SF268 cells; details: for CC50: read-out: pLC50 (the source's name) (converted); for TGI: read-out: pTGI (converted); method in brief: as §1
# DU-145 = test: Cytotoxicity against human DU145 cells; details: for TGI: read-out: pTGI (converted); method in brief: as §1
# RPMI-8226 = test: Cytotoxicity against human RPMI8226 cells; details: for TGI: read-out: pTGI (converted); method in brief: as §1
# TK-10 = test: Cytotoxicity against human TK10 cells; details: for TGI: read-out: pTGI (converted); method in brief: as §2
# SW-620 = test: Cytotoxicity against human SW620 cells; details: for CC50: read-out: pLC50 (the source's name) (converted); for TGI: read-out: pTGI (converted); method in brief: as §2
# Malme-3M = test: Cytotoxicity against human MALME-3M cells; details: for CC50: read-out: pLC50 (the source's name) (converted); for TGI: read-out: pTGI (converted); method in brief: as §1
# KM12 = test: Cytotoxicity against human KM12 cells; details: for CC50: read-out: pLC50 (the source's name) (converted); for TGI: read-out: pTGI (converted); method in brief: as §1
smiles,measurement,setting,value
COc1cc(/C=C/c2cc(OC)c3c(CC=C(C)C)c[nH]c3c2)cc2c1O[C@]1(C)CC[C@@H](O)C(C)(C)[C@H]1C2,GI50,SNB-19,0.398 µM
same,CC50,SNB-19,28.2 µM
same,TGI,SNB-19,4.17 µM
same,GI50,NCI-H522,0.646 µM
same,CC50,NCI-H522,5.25 µM
same,TGI,NCI-H522,2 µM
same,GI50,SR,0.324 µM
same,CC50,SR,> 100 µM
same,TGI,SR,5.5 µM
same,GI50,[1],1.55 µM
same,CC50,[1],51.3 µM
same,TGI,[1],7.24 µM
same,GI50,SK-MEL-28,0.347 µM
same,CC50,SK-MEL-28,15.8 µM
same,TGI,SK-MEL-28,2.24 µM
same,GI50,HOP-92,0.178 µM
same,CC50,HOP-92,93.3 µM
same,TGI,HOP-92,5.62 µM
same,GI50,HCC 2998,2.51 µM
same,CC50,HCC 2998,53.7 µM
same,TGI,HCC 2998,15.8 µM
same,GI50,HOP-62,0.0871 µM
same,CC50,HOP-62,2.34 µM
same,TGI,HOP-62,0.479 µM
same,GI50,[2],0.0537 µM
same,LC50,[2],> 100 µM
same,TGI,[2],0.692 µM
same,GI50,[3],3.8 µM
same,CC50,[3],74.1 µM
same,TGI,[3],23.4 µM
same,GI50,SF-268,1.12 µM
same,CC50,SF-268,91.2 µM
same,TGI,SF-268,14.5 µM
same,GI50,DU-145,2.04 µM
same,LC50 (50% lethal concentration),DU-145,46.8 µM
same,TGI,DU-145,15.1 µM
same,GI50,RPMI-8226,0.0776 µM
same,TGI,RPMI-8226,0.355 µM
same,GI50,TK-10,2.75 µM
same,LC50,TK-10,66.1 µM
same,TGI,TK-10,17.4 µM
same,GI50,SW-620,0.288 µM
same,CC50,SW-620,4.07 µM
same,TGI,SW-620,1.12 µM
same,GI50,Malme-3M,2 µM
same,CC50,Malme-3M,91.2 µM
same,TGI,Malme-3M,8.71 µM
same,GI50,KM12,0.355 µM
same,CC50,KM12,7.94 µM
same,TGI,KM12,1.7 µM
COc1cc(/C=C/c2cc(OC)c3ccn(C)c3c2)cc2c1O[C@]1(C)CC[C@@H](O)C(C)(C)[C@H]1C2,GI50,SNB-19,1.38 µM
same,CC50,SNB-19,> 100 µM
same,TGI,SNB-19,> 100 µM
same,GI50,NCI-H522,1.82 µM
same,CC50,NCI-H522,> 100 µM
same,TGI,NCI-H522,8.13 µM
same,GI50,SR,0.513 µM
same,CC50,SR,> 100 µM
same,TGI,SR,> 100 µM
same,GI50,[1],4.57 µM
same,CC50,[1],> 100 µM
same,TGI,[1],38 µM
same,GI50,SK-MEL-28,1.74 µM
same,CC50,SK-MEL-28,64.6 µM
same,TGI,SK-MEL-28,17.4 µM
same,GI50,HOP-92,1.2 µM
same,CC50,HOP-92,> 100 µM
same,TGI,HOP-92,5.75 µM
same,GI50,HCC 2998,5.25 µM
same,CC50,HCC 2998,75.9 µM
same,TGI,HCC 2998,25.1 µM
same,GI50,HOP-62,0.617 µM
same,CC50,HOP-62,28.8 µM
same,TGI,HOP-62,3.8 µM
same,GI50,[2],0.355 µM
same,LC50,[2],> 100 µM
same,TGI,[2],5.01 µM
same,GI50,[3],9.33 µM
same,CC50,[3],> 100 µM
same,TGI,[3],> 100 µM
same,GI50,SF-268,2.09 µM
same,CC50,SF-268,> 100 µM
same,TGI,SF-268,69.2 µM
same,GI50,DU-145,2.45 µM
same,LC50 (50% lethal concentration),DU-145,> 100 µM
same,TGI,DU-145,66.1 µM
same,GI50,RPMI-8226,0.17 µM
same,CC50,RPMI-8226; read-out: pLC50 (the source's name) (converted),> 100 µM
same,TGI,RPMI-8226,2 µM
same,GI50,TK-10,3.16 µM
same,LC50,TK-10,> 100 µM
same,TGI,TK-10,93.3 µM
same,GI50,SW-620,1.29 µM
same,CC50,SW-620,10.5 µM
same,TGI,SW-620,3.39 µM
same,GI50,Malme-3M,3.8 µM
same,CC50,Malme-3M,> 100 µM
same,TGI,Malme-3M,47.9 µM
same,GI50,KM12,2 µM
same,CC50,KM12,41.7 µM
same,TGI,KM12,11.2 µM
